Compound activity from PubChem BioAssay.
Most compounds without a hit are left out; they make up all but 6.5% or so of the library.
Calb biofilm kill: kills Candida albicans biofilms | C. albicans biofilm + clotrimazole, Alamar Blue | inhibition, % at 6 µM | 85,000 tested, 0.14% active;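 active means inhibition above 20%; inactive means inhibition below 20%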;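 further: preformed 24 hr biofilms exposed to compound for 48 hr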
Pyk2 oligo antag: blocks oligomerization of human Pyk2 in cells; Q14289; Q293 cells, Pyk2 FERM NanoBiT luminescence; stronger effect = lower value; z-score (the deposit names both 25 µM and 10 µM); 99,000 tested, 0.83% active; AID 1347419;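 active means Z-score of -3 or lower, scaled per plate to the spread of control and sample wells; inactive means z-score above -3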;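 further: negative z-score means lost luminescence so less FERM oligomerization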
Target sequence (Q14289 whole entry, looked up): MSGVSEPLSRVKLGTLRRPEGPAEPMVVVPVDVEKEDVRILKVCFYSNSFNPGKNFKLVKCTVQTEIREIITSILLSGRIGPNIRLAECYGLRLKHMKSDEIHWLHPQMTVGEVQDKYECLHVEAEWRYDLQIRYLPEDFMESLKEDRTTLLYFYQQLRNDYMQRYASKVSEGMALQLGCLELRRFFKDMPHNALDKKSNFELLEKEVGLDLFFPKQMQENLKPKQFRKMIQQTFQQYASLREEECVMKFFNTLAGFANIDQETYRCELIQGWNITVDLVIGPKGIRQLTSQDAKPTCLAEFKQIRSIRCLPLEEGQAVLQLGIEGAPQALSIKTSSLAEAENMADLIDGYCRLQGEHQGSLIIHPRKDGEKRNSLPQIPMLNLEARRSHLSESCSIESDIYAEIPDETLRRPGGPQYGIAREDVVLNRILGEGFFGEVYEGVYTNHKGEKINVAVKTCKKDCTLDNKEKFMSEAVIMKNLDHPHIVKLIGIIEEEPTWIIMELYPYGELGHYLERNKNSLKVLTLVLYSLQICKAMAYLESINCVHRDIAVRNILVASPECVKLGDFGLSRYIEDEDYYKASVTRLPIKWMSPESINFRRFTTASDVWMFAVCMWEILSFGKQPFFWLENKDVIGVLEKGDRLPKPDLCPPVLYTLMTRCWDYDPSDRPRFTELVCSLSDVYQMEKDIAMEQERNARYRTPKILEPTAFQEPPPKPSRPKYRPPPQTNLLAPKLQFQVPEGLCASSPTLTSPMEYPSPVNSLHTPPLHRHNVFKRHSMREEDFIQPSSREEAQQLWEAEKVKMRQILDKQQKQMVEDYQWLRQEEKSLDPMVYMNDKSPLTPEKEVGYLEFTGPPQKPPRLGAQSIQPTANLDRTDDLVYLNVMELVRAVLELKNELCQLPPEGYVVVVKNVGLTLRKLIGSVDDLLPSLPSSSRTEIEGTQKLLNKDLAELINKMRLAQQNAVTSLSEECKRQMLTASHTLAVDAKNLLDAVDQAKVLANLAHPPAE
PostGolgi yeast: growth inhibition of a yeast mutant, post-Golgi transport screen. post-Golgi transport phenotypic cell assay. inhibition, % at 10 µM. 98,000 tested, 0.9% active. AID 739;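 further: yeast cells grown in 1536-well plates; yeast grown about 18 h at 30C before absorbance read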
Ecoli WT expand: growth inhibitors of E. coli BW25113 wild type; 98,000 tested, 0.15% active; OD600 absorbance; growth inhibition, % at 100 µM; AID 710;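 active means growth inhibition above about 50% at one test dose, limit read from the data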;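 further: growth measured after 20 h incubation at 37 °C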
PostGolgi ctrl: growth of the yeast control strain, post-Golgi counter-screen; 98,000 tested, 5% active; AID 738; inhibition, % at 10 µM; efflux-deficient yeast background strain, growth absorbance A615, 16 h
Ecoli tolC: blocks growth of E. coli BW25113 tolC mutant | growth inhibition, % at 10 µM (by protocol) | AID 573 | 65,000 tested, 2.2% active | OD615;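 active means growth inhibition at or above a cutoff equal to the mean over every tested compound plus 3 SD, cut at about 60% in these data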;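 further: growth measured after 20 h incubation at 37 °C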
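signal = optical density read at 615 nm | test system = E. coli ΔtolC::kan strain BW25113 | timing = 20 h compound exposure of bacteria at 37 °C | buffer or medium = LB medium plus 50 µg/mL kanamycin | compound dosing = 10 µM final, single dose | evaluation = % inhibition of E. coli growth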
A number is an active result; 0 = inactive; - = no result shown. Unless noted, no stated cut-off is given here; in the data, active means inhibition above about 30%; inactive means the rest.

SMILES | Calb biofilm kill | Pyk2 oligo antag | PostGolgi yeast | Ecoli WT expand | PostGolgi ctrl | Ecoli tolC
Oc1ccc(Br)cc1-c1cc(-c2ccccc2)n[nH]1 | 0 | 0 | - | - | - | -
CCCCN(Cc1ccco1)C(=O)c1cc2c(=O)[nH]c3ccc(C)cc3c2s1 | 0 | - | 0 | 0 | 36 | -
O=C1CN(C(=O)c2cccs2)c2ccccc2N1 | 0 | 0 | 0 | 0 | 33 | 0
Cc1cccc(C)c1NC(=O)c1sccc1SCc1cccc(C(F)(F)F)c1 | - | 0 | 0 | 0 | 51 | -
Cn1c(N/N=C/c2c[nH]c3ccccc23)nc2ccccc21 | - | 0 | 0 | 0 | 0 | -
Cc1ccc(C)c(N2CCN(CC(=O)Nc3ccc([N+](=O)[O-])cc3C(=O)Nc3ccccc3F)CC2)c1 | - | 0 | 0 | 0 | 38 | -
Cc1sc2ncnc(NCCN3CCOCC3)c2c1C | 0 | 0 | 0 | 0 | 0 | -
Clc1ccc(OCCn2ccnc2)c(Cl)c1 | 0 | 0 | 0 | 0 | 0 | 0
CCCCN(C)CCNC(=O)Cn1ncc2c(=O)oc3ccc(C)cc3c21 | 0 | - | 0 | 0 | 0 | 0
O=C(CNC(=O)c1ccco1)OCC(=O)c1ccc2ccccc2c1 | 0 | 0 | 0 | 0 | 0 | -
O=c1[nH]c2ccccc2n1CCC1CCCCC1 | 0 | 0 | 0 | 0 | 49.5 | -
Cc1csc(-c2cnn(-c3ccccc3)c2NC(=O)c2cccc(C(F)(F)F)c2)n1 | - | 0 | 0 | 0 | 34.4 | -
CCCCN(CC)CCNc1c(NC2CCN(C(=O)OCC)CC2)c(=O)c1=O | 0 | - | 0 | 0 | 36 | 0
FC(F)(F)c1nc(-c2cccs2)ncc1-c1nnnn1-c1ccc(Cl)cc1 | - | -3.1 | 0 | 0 | 53 | -
CC(C)n1nc(C(=O)Nc2nnc(SCc3c(Cl)cccc3Cl)s2)c2ccccc2c1=O | 0 | 0 | 0 | 0 | 0 | -
COC(=O)/C(=C1/Oc2cc(C)oc(=O)c2S1)C(F)(F)F | - | 0 | 0 | 0 | 78 | 0
Cc1ccn2c(NCc3ccc4c(c3)OCO4)c(-c3ccc(O)cc3)nc2c1 | - | 0 | 0 | 0 | 36 | -
Cn1c(=O)c2c(nc(CN3CCN(C(=O)c4ccco4)CC3)n2CCCc2ccccc2)n(C)c1=O | 0 | - | 0 | 0 | 32 | 0
Cc1oc2c(c1C(=O)c1ccccc1)C(=O)C(=O)c1ccccc1-2 | 0 | 0 | 0 | 0 | 43 | -
CCCC(C)NCC(=O)Nc1ccccc1-c1ccccc1 (stereo not drawn) | - | 0 | 0 | 0 | 0 | -
CN(C(=O)COC(=O)c1ccc(Cl)cc1N)C1CCS(=O)(=O)C1 (stereo not drawn) | - | 0 | 0 | 0 | 0 | -
CC1CCCC(NC(=O)COC(=O)CCC2CCCC2)C1C (stereo not drawn) | 0 | 0 | 0 | 0 | 0 | -
COc1ccc(Nc2nc(N)nc(CSc3nnc(N)s3)n2)cc1 | 0 | 0 | 32 | 0 | 0 | -
Cc1ccc(-c2cc(-c3ccccc3C)[nH]n2)c(O)c1 | 0 | 0 | - | - | - | -
OC(c1ccccc1)(c1ccc(F)cc1)C(c1ccccc1)N1CCOCC1 (stereo not drawn) | 0 | 0 | 0 | 0 | 31 | -
SMILES | Calb biofilm kill | Pyk2 oligo antag | PostGolgi yeast | Ecoli WT expand | PostGolgi ctrl | Ecoli tolC
O=C(Nc1cccc(-c2cn3cccnc3n2)c1)c1ccc(Br)o1 | - | 0 | 0 | 0 | 33 | 0
Cc1cc(SCNC(=O)c2ccccc2)ncn1 | 0 | 0 | 0 | 0 | 0 | 0
CN(C)CCCNCCCNC(=O)c1ccncc1 | 0 | 0 | 0 | 0 | 0 | 0
CCc1c(C)c(C#N)c2nc3ccccc3n2c1NCCN(C)C | 0 | 0 | 0 | 0 | 42.0 | 0
CN1CCN(C2=CC(=O)OC23CCCCC3)CC1 | 0 | 0 | - | - | - | -
COc1ccc(NC(=O)N2CCN(c3cccc(C(F)(F)F)c3)CC2)cc1 | 0 | 0 | 0 | 0 | 0 | 0
C=CCc1c(C)c(C#N)c2nc3ccccc3n2c1NCCN(C)C | 0 | 0 | 81.6 | 0 | 73.7 | 0
COc1cc(OC)c(-c2nn3c(-c4ccco4)nnc3s2)cc1OC | 0 | 0 | 0 | 0 | 34.4 | 0
CC(=O)c1ccc(S(=O)c2ccccc2)cc1 (stereo not drawn) | - | 0 | 0 | 0 | 0 | -
CCC1CCCCN1S(=O)(=O)c1ccc(C(=O)Nc2nnc(-c3cccs3)o2)cc1 (stereo not drawn) | 0 | 0 | 0 | 0 | 0 | 99
NC(=O)c1oc2ccccc2c1NC(=O)c1nc2ccccc2s1 | 0 | 0 | 0 | 0 | 0 | 0
C=C(C)Cn1c(CCNC(=O)CC)nc2ccccc21 | - | 0 | 0 | 0 | 0 | 0
COC(=O)c1[nH]c2ccc(Br)cc2c1NC(=O)CN1CCCc2ccccc21 | 0 | 0 | 0 | 0 | 69 | -
O=C(NCCc1cccs1)C1CC(c2ccccc2[N+](=O)[O-])=NO1 (stereo not drawn) | - | - | 0 | 0 | 0 | -
CCNc1nc(CC)nc2c1oc1ccccc12 | 0 | 0 | 0 | 0 | 0 | 0
CNC(=S)N1N=C(c2ccc(OC)cc2)CC1c1ccc(N(C)C)cc1 (stereo not drawn) | - | 0 | 0 | 0 | 0 | -
O=C(Nc1cccc(-c2nnc(-c3ccccc3)o2)c1)c1ccc(Br)o1 | 0 | -3.1 | 0 | 0 | 38 | 84
O=C(NCCN1CCCC1)C1(S(=O)(=O)c2ccc(Cl)cc2)CC1 | - | 0 | 0 | 0 | 38 | 0
COc1ccc(/C=C2\SC(=S)N(NC(=O)c3csc4c3CCCC4)C2=O)cc1 | 0 | 0 | 37 | 0 | 0 | -
O=C(NCCc1ccccc1)C1(c2ccccc2)CC1(Cl)Cl (stereo not drawn) | - | 0 | 0 | 0 | 39 | -
CC1CC(C)CN(S(=O)(=O)c2ccc(C(=O)Nc3sccc3C(N)=O)cc2)C1 (stereo not drawn) | 0 | - | 0 | 0 | 0 | -
COc1ccccc1CN1C(=O)CN(C2CCCCCC2)C(=O)C1c1ccc(F)cc1 (stereo not drawn) | 0 | 0 | 0 | 0 | 48.5 | -
CCCC(=O)N1CCN(c2nc(CC(C)C)c3c(c2C#N)CCC3)CC1 | 0 | 0 | 0 | 0 | 0 | 0
COc1cc(C=O)c(Br)cc1OCc1ccc(C)cc1 | - | 0 | 0 | 0 | 48 | -
O=c1[nH]c(SCc2n[nH]c(=S)n2-c2ccccc2)nc2sc3c(c12)CCC3 | 0 | 0 | 0 | 0 | 0 | -
SMILES | Calb biofilm kill | Pyk2 oligo antag | PostGolgi yeast | Ecoli WT expand | PostGolgi ctrl | Ecoli tolC
Clc1ccc(Cn2ncc3c(N4CCCCC4)ncnc32)cc1 | 0 | 0 | 0 | 0 | 0 | 0
CCc1nnc(NS(=O)(=O)c2ccc(NC(=S)NC(=O)c3ccc(OC)cc3)cc2)s1 | - | 0 | - | - | - | -
O=C1CC(c2ccc(Cl)cc2)CC(O)=C1C=NCc1ccc(Cl)c(Cl)c1 (stereo not drawn) | - | 0 | 0 | 0 | 0 | -
COc1cccc(N2C(=O)C3CCCN3C2c2ccc(Cl)cc2)c1 (stereo not drawn) | 0 | - | 0 | 0 | 0 | 0
CCc1ccc(NC(=O)Nc2cccs2)cc1 | 0 | 0 | 0 | 0 | 0 | 0
O=C(Nc1cc(C(F)(F)F)ccc1Cl)C1CCN(c2nnc(-n3cccc3)s2)CC1 | 0 | 0 | 0 | 0 | 39 | 0
CSC1=C(C#N)C(c2ccc3c(c2)OCO3)C2=C(CCCC2=O)N1 (stereo not drawn) | 0 | 0 | - | - | - | -
CC(=O)Nc1nc2ccccc2n1Cc1ccccc1C | 0 | 0 | 0 | 0 | 0 | 98
Nc1c(C(=O)c2cccs2)oc2ccccc12 | 0 | 0 | 0 | 0 | 0 | 0
CCCCc1c(C)c2cc(C)ccc2[nH]c1=O | 0 | 0 | 0 | 0 | 33.5 | -
COc1ccc(-c2nnc(SCc3cc(C)cc(C)c3)o2)cc1 | 0 | 0 | 0 | 0 | 0 | 69
CCc1oc2ccccc2c1C(=O)CCN1CCCCC1 | 0 | 0 | 0 | 0 | 35.7 | 0
O=C1N[C@@H](Cc2ccccc2)C(=O)N1CCN1CCOCC1 | 0 | 0 | 0 | 0 | 0 | -
CCCCNS(=O)(=O)c1ccc(NS(=O)(=O)c2c(C)cc(C)cc2C)cc1 | 0 | 0 | 0 | 0 | 0 | -
